Test results from ChEMBL document CHEMBL1143755, “Food web-specific biomagnification of persistent organic pollutants” (Science, 2007).

Columns and labels:
[1] = Octanol-air partition coefficient, log KOA of the compound; format: physicochemical
Homo sapiens = species: Homo sapiens; experiment: Biomagnification factors in human; format: ADME, organism-based; settings: in vivo
Method in brief: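 Modelled, not measured: a bioaccumulation model using fugacity D-values (respiration, diet, faeces, urine, metabolism, lactation, growth) gives BMF as fB/fD or CB/CD relative to diet. The Inuit diet is taken as Arctic fish and wildlife (caribou, ringed seal, walrus, beluga) plus southern Canadian agricultural foods, the latter simulated from Great Lakes food chains. KOA is evaluated at 37 °C.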

[2] = Biomagnification factors in Diporeia; format: ADME
[3] = Octanol-water partition coefficient, log KOW of the compound; format: physicochemical

SMILES: Cc1c([N+](=O)[O-])c(C)c([N+](=O)[O-])c(C(C)(C)C)c1[N+](=O)[O-]
- log KOA [1]: 8.9
- BMF (Homo sapiens): 89
- BMF [2]: < 1
- logP ([3]; read-out: LogP): 4.1

SMILES: Brc1ccc(Oc2ccc(Br)cc2Br)c(Br)c1
- log KOA [1]: 9.8
- BMF (Homo sapiens): 98
- BMF [2]: 2.2
- logP ([3]; read-out: LogP): 6

SMILES: Brc1c(Br)c(Br)c(Oc2c(Br)c(Br)c(Br)c(Br)c2Br)c(Br)c1Br
- log KOA [1]: 13.1
- BMF (Homo sapiens): 8
- BMF [2]: 1
- logP [3]: 9.9

SMILES: Brc1ccc(Oc2cc(Br)c(Br)cc2Br)c(Br)c1
- log KOA [1]: 11.2
- BMF (Homo sapiens): 98
- BMF [2]: 2.5
- logP ([3]; read-out: LogP): 6.8

SMILES: Clc1cc(Cl)c(-c2cc(Cl)c(Cl)c(Cl)c2Cl)cc1Cl
- log KOA [1]: 10.9
- BMF (Homo sapiens): 95
- BMF [2]: 2.5
- logP ([3]; read-out: LogP): 7.5

SMILES: O=S1OC[C@@H]2[C@H](CO1)[C@@]1(Cl)C(Cl)=C(Cl)[C@@]2(Cl)C1(Cl)Cl (stereo partly specified)
- log KOA [1]: 7.1
- BMF (Homo sapiens): 23
- BMF [2]: < 1
- logP ([3]; read-out: LogP): 3.7

SMILES: Clc1cc(Cl)c(Cl)cc1Cl
- log KOA [1]: 6.3
- BMF (Homo sapiens): 5.9
- BMF [2]: < 1
- logP ([3]; read-out: LogP): 4.7

SMILES: Clc1cc(Cl)cc(Cl)c1 [1,3,5-TRICHLOROBENZENE]
- log KOA [1]: 4.7
- BMF (Homo sapiens): < 1
- BMF [2]: < 1
- logP ([3]; read-out: LogP): 3.5

SMILES: Clc1cc(Cl)c(-c2cc(Cl)c(Cl)cc2Cl)cc1Cl [2,2',4,4',5,5'-HEXACHLOROBIPHENYL]
- log KOA [1]: 9.6
- BMF (Homo sapiens): 96
- BMF [2]: 2.5
- logP ([3]; read-out: LogP): 7.5

SMILES: Cl[C@H]1[C@H](Cl)[C@@H](Cl)[C@H](Cl)[C@@H](Cl)[C@@H]1Cl [BETA-HEXACHLOROCYCLOHEXANE]
- log KOA [1]: 8.9
- BMF (Homo sapiens): 84
- BMF [2]: < 1
- logP ([3]; read-out: LogP): 3.8

SMILES: OC(c1ccc(Cl)cc1)(c1ccc(Cl)cc1)C(Cl)(Cl)Cl [DICOFOL]
- log KOA [1]: 8.9
- BMF (Homo sapiens): 76
- BMF [2]: < 1
- logP ([3]; read-out: LogP): 3.5

SMILES: ClC1=C(Cl)[C@]2(Cl)[C@@H]3[C@@H]4C[C@@H]([C@H]5O[C@@H]45)[C@@H]3[C@@]1(Cl)C2(Cl)Cl [DIELDRIN]
- log KOA [1]: 8.8
- BMF (Homo sapiens): 93
- BMF [2]: 1.7
- logP ([3]; read-out: LogP): 5.4

SMILES: ClC(Cl)=C(Cl)C(Cl)=C(Cl)Cl [HEXACHLOROBUTADIENE]
- log KOA [1]: 3.9
- BMF (Homo sapiens): < 1
- BMF [2]: < 1
- logP ([3]; read-out: LogP): 4.5

SMILES: ClC1(Cl)C2(Cl)C3(Cl)C4(Cl)C(Cl)(Cl)C5(Cl)C3(Cl)C1(Cl)C5(Cl)C24Cl (stereo unspecified) [MIREX]
- log KOA [1]: 9.6
- BMF (Homo sapiens): 82
- BMF [2]: 1
- logP ([3]; read-out: LogP): 8.1

SMILES: Clc1cc(Cl)c(Cl)c(Cl)c1Cl [PENTACHLOROBENZENE]
- log KOA [1]: 6.9
- BMF (Homo sapiens): 16
- BMF [2]: < 1
- logP ([3]; read-out: LogP): 5

SMILES: Clc1c(Cl)c(Cl)c(Cl)c(Cl)c1Cl [PERCHLOROBENZENE]
- log KOA [1]: 7.7
- BMF (Homo sapiens): 55
- BMF [2]: 1.8
- logP ([3]; read-out: LogP): 5.5

SMILES: C=Cc1ccccc1 [STYRENE]
- log KOA [1]: 4.9
- BMF (Homo sapiens): < 1
- BMF [2]: < 1
- logP ([3]; read-out: LogP): 2.5

SMILES: O=S(=O)(c1ccc(Cl)cc1)c1cc(Cl)c(Cl)cc1Cl [TETRADIFON]
- log KOA [1]: 11.4
- BMF (Homo sapiens): 97
- BMF [2]: < 1
- logP ([3]; read-out: LogP): 4.6

SMILES: CCCN(CCC)c1c([N+](=O)[O-])cc(C(F)(F)F)cc1[N+](=O)[O-] [TRIFLURALIN]
- log KOA [1]: 7.2
- BMF (Homo sapiens): 28
- BMF [2]: < 1
- logP ([3]; read-out: LogP): 4.4
